Measured values from publication PMC6726451 (Science Advances, 2019).
“And” between values parts separate entries of the source, which are not always exact repeats. Identical values can stand only once.

Columns and labels:
TtClpP [1] = target: T1, TtClpP (Thermus thermophilus, UniProt Q5SKM8); experiment: TAMRA-FP labeling of TtClpP active-site serines; type: biochemical; conditions: TAMRA-FP 5 μM, TtClpP 1 mg/ml, bortezomib 100 μM
TtClpP [2] = target: T1, TtClpP; experiment: TtClpP peptidase activity, PKMamc degradation; type: biochemical; conditions: Fig. 1B
MtbClpP1P2 complex [3] = target: T2, MtbClpP1P2 complex (Mycobacterium tuberculosis, UniProt P9WPC3+P9WPC5); conditions: cited from earlier work
EcClpP = EcClpP (Escherichia coli, UniProt P0A6G7); experiment: EcClpP peptidase activity, PKMamc degradation; type: biochemical
Procedure, shortened: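 Purified E. coli ClpP was mixed in 50 mM Hepes (pH 7.6) and 50 mM NaCl with the fluorogenic tripeptide PKMamc (100 μM working concentration) and test compound, or a matching DMSO volume. AMC release was read at 340-nm excitation and 462-nm emission at defined intervals. An apparent IC50 was derived from peptidase activity.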

TtClpP [4] = target: T1, TtClpP; experiment: FITC-casein degradation by TtClpP; type: biochemical; conditions: TtClpP 0.1 μM complex
Procedure, shortened: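 FITC-casein, passed over a G25 column to remove free fluorescein, was used at 0.15 μM with TtClpP14 (0.1 μM). Test compound was added at a range of concentrations. Fluorescence rise was monitored at 440-nm excitation, 509-nm emission and 495-nm cutoff. Initial degradation rates after temperature equilibration were plotted against compound concentration.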

TtClpP [5] = target: T1, TtClpP; experiment: FtsZ degradation by TtClpP, SDS-gel electrophoresis; type: biochemical; conditions: 200 μM and 2 mM bortezomib, 37°C, TtClpP 1 μM complex
Procedure, shortened: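 Purified intrinsically disordered E. coli FtsZ (20 μM) was incubated at 37°C with TtClpP14 (1 μM) and the stated test-compound concentrations. Aliquots were withdrawn at set time points and resolved on a 15% SDS gel to follow FtsZ loss.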

TtClpP with TtClpX = TtClpP with TtClpX (Thermus thermophilus, UniProt Q5SKM8); experiment: TtClpP peptidase activity in the presence of TtClpX; type: biochemical
Procedure, shortened: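 N-terminally truncated TtClpX and TtClpP were expressed in E. coli BL21RIL and purified by NiNTA and SEC. Concentrations are given as hexamer and tetradecamer. TtClpP (0.1 μM complex) was mixed with TtClpX at varying ClpX6/ClpP14 molar ratios in 50 mM Hepes (pH 7.6) and 50 mM NaCl, without or with 10 μM test compound. PKMamc hydrolysis was read at 340/462 nm, at 60°C unless otherwise indicated. The ratio giving half-maximal activation was derived from activation plotted against molar ratio.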

TtClpP [6] = target: T1, TtClpP; experiment: Isothermal titration calorimetry fitted to the MWC model; type: binding
Procedure, shortened: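 TtClpP (10 μM, cell) was titrated with test compound (1.4 mM, syringe) in 50 mM Hepes (pH 7.6) and 50 mM NaCl at 25°, 35° and 45°C. Solutions were degassed. Each run used 19 injections 150 s apart with stirring at 750 rpm, in replicates. Integrated heats were fitted by nonlinear least squares to an MWC model with 14 identical single-site subunits. The fit gave KR, KT, γ, enthalpies and active fraction N.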

TtClpP [7] = target: T1, TtClpP; experiment: Dynamic light scattering, hydrodynamic radius of TtClpP; conditions: 5 mM bortezomib; for hydrodynamic radius Rhyd of TtClpP: TtClpP 3 μM
Procedure, shortened: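 TtClpP (3 μM) was measured in 100 mM tris (pH 8.5), 100 mM NaCl and 5% glycerol, with no additive or with 5 mM bortezomib added, at 25° or 45°C. Each condition was run in triplicate, three times for each of two TtClpP samples. Hydrodynamic radius is the average of these replicates.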

TtClpP [8] = target: T1, TtClpP; experiment: Solution-state methyl NMR of Ile-δ1-CH3-labeled TtClpP; type: binding; conditions: 2 mM bortezomib, TtClpP 250 μM, 60°C
Procedure, shortened: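 Uniformly 2H,15N-labelled TtClpP carrying Ile-δ1-13CH3 labels, and its S97A mutant, were used. Protein was expressed in D2O and refolded from urea-solubilised inclusion bodies by NiNTA and SEC. Protein (250 μM) was mixed with 2 mM test compound or the DMSO equivalent in 100 mM tris (pH 8.5), 100 mM NaCl and 5% glycerol. 2D SOFAST-methyl-TROSY spectra were recorded at 700 MHz and 60°C, for 10–120 min per sample.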

S97A TtClpP = S97A TtClpP (Thermus thermophilus, UniProt Q5SKM8, S97A); type: binding; conditions: 2 mM bortezomib, S97A TtClpP 250 μM, 60°C
TtClpP [9] = target: T1, TtClpP; experiment: MAS solid-state NMR chemical shift perturbations; type: binding; conditions: 10 mM bortezomib, sedimented TtClpP
MtbClpP1P2 complex [10] = target: T2, MtbClpP1P2 complex; experiment: MtbClpP1P2 peptidase activity; type: biochemical
MtbClpXP1P2 complex = conditions: in vivo cell screen; cited from earlier work
proteasome = conditions: cited from earlier work
[11] = 35°C, absolute error 0.3 kcal/mol
[12] = 45°C, absolute error 0.3 kcal/mol

Q: For `NC(N)=O` [urea], which “TAMRA-FP labeling of TtClpP” value (TtClpP [1]) is on record?
A: reduced the amount of TAMRA bound to ClpP

Q: What does the source list for Bz-LL?
A: activation of TtClpP peptidase activity compared with bortezomib (TtClpP [2]): capable to activate TtClpP, albeit with lower efficiency; activation of MtbClpP1P2 (MtbClpP1P2 complex [3]): most potent of these activators in Mtb

Q: With `O=c1oc(Cl)c(Cl)c2ccccc12` [DCC, dichloroisocoumarin] as the compound, how does the “TAMRA-FP labeling of TtClpP” value (TtClpP [1]) read?
A: reduced the amount of TAMRA bound to ClpP

Q: For `CC(C)C[C@H](NC(=O)[C@H](Cc1ccccc1)NC(=O)c1cnccn1)B(O)O` [bortezomib], which IC50 (EcClpP) is on record?
A: 1.6 µM

Q: What about the “concentration dependence of FITC-casein degradation activation” value (TtClpP [4]) of the same compound?
A: linear and no reduction of the activation was observed up to 100 μM

Q: And the “effect on FITC-casein degradation” value (TtClpP [4]; FITC-casein 0.15 μM)?
A: a striking activation was observed

Q: And the “FtsZ degradation by TtClpP” value (TtClpP [5])?
A: degradation of FtsZ was observed

Q: And the “effect on TtClpP peptidase activity in the presence of ClpX” value (TtClpP with TtClpX; bortezomib 10 μM, PKM-amc 100 μM)?
A: acted as an inhibitor

Q: And the “ClpX6/ClpP14 ratio at half-maximal peptidase activity” value (TtClpP with TtClpX; bortezomib-loaded TtClpP, bortezomib 10 μM)?
A: 2.4 ± 0.3 and 2.4

Q: What about the “TtClpX6 concentration at half-maximal activation” value (TtClpP with TtClpX; in the presence of bortezomib, ratio 2.4) of the same compound?
A: 120 nM

Q: And the “TAMRA-FP labeling of TtClpP” value (TtClpP [1])?
A: failed to observe any increase of TAMRA-FP labeling

Q: What about the “KT, association constant for the tense state” value (“KT, association constant” for short) (TtClpP [6]; 25°C) of the same compound?
A: No apparent cooperativity

Q: What about the “N, fraction of active or binding-competent protein” value (“N, fraction” for short) (TtClpP [6]; 25°C) of the same compound?
A: 0.97

Q: And the “ΔHT, binding enthalpy of the T state” value (TtClpP [6]; 25°C)?
A: No apparent cooperativity

Q: And the “ΔHγ, conformational enthalpy between R and T conformations” value (TtClpP [6]; 25°C)?
A: No apparent cooperativity

Q: What about the “γ, equilibrium constant between R and T conformations in the absence of the ligand” value (TtClpP [6]; 25°C) of the same compound?
A: No apparent cooperativity

Q: What about the “ΔHR, binding enthalpy of the R state” value (TtClpP [6]; 25°C, absolute error 0.3 kcal/mol) of the same compound?
A: -0.5 kcal/mol

Q: And the “N, fraction” value (TtClpP [6]; 35°C)?
A: 0.97

Q: What about the “ΔHR, binding enthalpy of the R state” value (TtClpP [6]; [11]) of the same compound?
A: -0.9 kcal/mol

Q: And the “ΔHT, binding enthalpy of the T state” value (TtClpP [6]; [11])?
A: -0.1 kcal/mol

Q: What about the “ΔHγ, conformational enthalpy between R and T conformations” value (TtClpP [6]; [11]) of the same compound?
A: -0.3 kcal/mol

Q: What about the “KT, association constant” value (TtClpP [6]; 35°C, relative error 30%) of the same compound?
A: 28000 M⁻¹

Q: What about the “γ, equilibrium constant between R and T conformations in the absence of the ligand” value (TtClpP [6]; 35°C, relative error 30%) of the same compound?
A: 3.3

Q: And the “N, fraction” value (TtClpP [6]; 45°C)?
A: 1.00

Q: And the “ΔHR, binding enthalpy of the R state” value (TtClpP [6]; [12])?
A: -1.5 kcal/mol

Q: And the “ΔHT, binding enthalpy of the T state” value (TtClpP [6]; [12])?
A: -0.3 kcal/mol

Q: And the “ΔHγ, conformational enthalpy between R and T conformations” value (TtClpP [6]; [12])?
A: -0.2 kcal/mol

Q: And the “KR, association constant for the relaxed state” value (TtClpP [6]; 45°C, relative error 30%)?
A: 65000 M⁻¹

Q: What about the “KT, association constant” value (TtClpP [6]; 45°C, relative error 30%) of the same compound?
A: 25000 M⁻¹

Q: And the Kd (TtClpP [6]; Kd,R = KR^−1, R state, higher affinity)?
A: 15 µM

Q: What about the Kd (TtClpP [6]; Kd,T = KT^−1, T state, lower affinity) of the same compound?
A: 40 µM

Q: And the “free bortezomib concentration at the R↔T crossover point” value (TtClpP [6]; R and T equally populated, MWC model)?
A: around 2 μM

Q: And the “increase in Rhyd of TtClpP on addition of bortezomib” value (TtClpP [7])?
A: approximately 8 Å

Q: And the “hydrodynamic radius Rhyd of TtClpP” value (TtClpP [7]; 25°C)?
A: 6.673 ± 0.192 nm and 6.67 nm

Q: And the “hydrodynamic radius Rhyd of TtClpP” value (TtClpP [7]; 45°C)?
A: 6.702 ± 0.176 nm

Q: And the “binding to wild-type TtClpP by spectral changes” value (TtClpP [8])?
A: unambiguously confirms binding

Q: And the “spectral changes of the S97A mutant” value (S97A TtClpP)?
A: no spectral changes were observed

Q: What about the “chemical shift perturbations on addition of bortezomib” value (TtClpP [9]) of the same compound?
A: bortezomib interacts with the active site

Q: What about the “effect on MtbClpP1P2 peptidase activity” value (MtbClpP1P2 complex [10]) of the same compound?
A: could also activate the peptidase activity of the MtbClpP1P2 complex

Q: What about the “effect on GFPssrA degradation by the MtbClpXP1P2 complex” value (MtbClpXP1P2 complex) of the same compound?
A: inhibitor of GFPssrA degradation

Q: And the “affinity for the chymotrypsin-like sites of the proteasome” value (proteasome)?
A: nanomolar affinity

Q: And the “effect on the chymotrypsin site of the proteasome” value (proteasome)?
A: inhibits efficiently

Q: What about the “effect on the trypsin site of the proteasome” value (proteasome) of the same compound?
A: paradoxical activation
